Compound activity: PubChem BioAssay, several laboratories
TMEM16A inh – inhibitors of mouse TMEM16A calcium-activated chloride channel. 310,000 tested, 1.2% active. normalized B-score (activity score, 25-100; higher = stronger inhibition) at 10 µM. HEK293 TMEM16A/YFP iodide influx fluorescence, ionomycin;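 active = ratio plate-corrected score three or more library SD toward inhibition, starting fluorescence score within five deviations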;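 also: score derived from kinetic fluorescence span divided by baseline fluorescence per well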
CHOP UPR activ – apoptotic UPR (CHOP) activation; CHO-CHOP luciferase reporter, luminescence; percent of tunicamycin response over DMSO baseline; activation, % at 10 µM; 330,000 tested, 0.34% active;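 active = at 10 µM dose, activation of 40% or more, normalized to positive control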;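 also: 100% = tunicamycin at 10 µg/mL and 0% = DMSO alone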
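measured by = luciferase luminescence | assay system = CHO-CHOP cells, stable luciferase reporter of PERK-eIF2a-CHOP signalling | amount = 500 reporter cells seeded per well | timing = 6 h compound exposure at 37 °C after overnight seeding | controls = positive tunicamycin 10 µg/mL, negative DMSO alone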
Hep lipid drop – modulators of hepatic lipid droplet formation | AML12 mouse hepatocytes, oleate lipid droplets, BODIPY imaging | inhibition, % at 6.5 µM | 240,000 tested, 0.4% active;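 active = lipid droplet intensity inhibited by at least 50%, with more than 500 cells counted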
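System: AML12 hepatocytes (mouse). Probe or stimulus: oleic acid at 100 µM to induce lipid droplet formation. Times: overnight treatment with compound plus oleate. Detection: Image-based BODIPY and DAPI two-channel analysis. Evaluation: percent inhibition of filter-corrected integrated lipid droplet intensity per well.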
ANO1 activ – mouse TMEM16A channel activation, primary screen | Q8BHY3 | HEK293 TMEM16A/YFP-H148Q/I152L, iodide quench fluorescence; active compounds read low | B-score at 10 µM | 340,000 tested, 0.3% active | AID 623877;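 active = fluorescence-ratio B-score plate-corrected deviation score at least 3 library SD below zero, with starting fluorescence score within 5 deviations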;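 also: channel opened by trigger with iodide after compound preincubation; score built on the fluorescence ratio of max minus min over baseline; more negative score means more quench and so TMEM16A activation or potentiation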
CHOP inh – blocks CHOP induction under ER stress | CHO-K1 CHOP-promoter luciferase, tunicamycin-induced, 15-18 h | inhibition, % at 10 µM | 220,000 tested, 3.8% active;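 active = compounds that reduced the stress-induced luciferase reporter signal by more than about 70% of percent inhibition, limit read from the data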;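 also: 0% = tunicamycin plus vehicle and 100% = wells without tunicamycin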
XBP1 UPR activ – adaptive UPR (XBP1) activation; 330,000 tested, 0.33% active; AID 463104; CHO-XBP1 luciferase reporter, IRE1-XBP1 UPR activation, luminescence; percent of tunicamycin response, DMSO as zero; activation, % at 20 µM;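 active = versus positive control, 20 µM dose yields 30% or more activation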;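 also: 100% = tunicamycin at 10 µg/mL and 0% = DMSO only wells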
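Material – CHO cell line with stable XBP1 luciferase reporter · Buffer or medium – F12 plus 10% FBS · Compound – single point, 20 µM final compound, 1% DMSO · Schedule – 16-18 h cell attachment at 37 °C, then 6 h compound exposure · Signal – Steady-Glo luminescence read · Benchmarks – high control tunicamycin 10 µg/mL final, low control DMSO vehicle only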
TMEM16A reconf – TMEM16A (mouse) chloride channel inhibition, re-confirmation | shares compounds with TMEM16A inh | HEK293 TMEM16A/YFP-H148Q, iodide quench fluorescence; ionomycin added to raise cell calcium | inhibition, % at 10 µM | 2,300 tested, 39% active | AID 652189;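 active = mean duplicate percent inhibition, scaled so buffer wells are 0 and the reference blocker 100, over three buffer SD above buffer mean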
HEK293 Ca mobil – calcium mobilization counter-screen hit for TMEM16A inhibitor series; 2,300 tested, 2% active; TMEM16A/YFP HEK293, Fluo4 calcium mobilization; AID 652231; calcium response (% of ionomycin), % at 10 µM; shares compounds with TMEM16A inh;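 active = duplicate-averaged calcium signal over 20% of the ionomycin maximum, relative to buffer baseline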;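 also: each well's signal is peak minus trough fluorescence divided by its pre-addition baseline; 0% = buffer wells and 100% = ionomycin wells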
YFP-HEK293 quench – counter-screen for TMEM16A inhibitors: effect in parental YFP-HEK293 cells; shares compounds with TMEM16A inh; 2,300 tested, under 10 active; AID 652233; YFP ratio F(max-min)/F0 at 10 µM; iodide YFP quench, ionomycin;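 active = yellow fluorescent protein signal ratio exceeding the buffer control mean by over 5 SD of those controls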;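 also: ratio is mean of duplicate wells from kinetic YFP trace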
ClC-1 inh – blocks the rat ClC-1 voltage-dependent chloride channel | CHO ClC-1-YFP, iodide influx fluorescence quench; iodide control reads 0, buffer control 100 | 2,300 tested, under 10 active | ratio percent, % at 10 µM | AID 652236 | shares compounds with TMEM16A inh;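 active = duplicate-mean ratio percent above the mean of iodide-only control wells, which defines zero, plus 5 of their SD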;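 also: higher percent means stronger block of ClC-1 iodide influx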
Target sequence (P35524 whole entry, looked up): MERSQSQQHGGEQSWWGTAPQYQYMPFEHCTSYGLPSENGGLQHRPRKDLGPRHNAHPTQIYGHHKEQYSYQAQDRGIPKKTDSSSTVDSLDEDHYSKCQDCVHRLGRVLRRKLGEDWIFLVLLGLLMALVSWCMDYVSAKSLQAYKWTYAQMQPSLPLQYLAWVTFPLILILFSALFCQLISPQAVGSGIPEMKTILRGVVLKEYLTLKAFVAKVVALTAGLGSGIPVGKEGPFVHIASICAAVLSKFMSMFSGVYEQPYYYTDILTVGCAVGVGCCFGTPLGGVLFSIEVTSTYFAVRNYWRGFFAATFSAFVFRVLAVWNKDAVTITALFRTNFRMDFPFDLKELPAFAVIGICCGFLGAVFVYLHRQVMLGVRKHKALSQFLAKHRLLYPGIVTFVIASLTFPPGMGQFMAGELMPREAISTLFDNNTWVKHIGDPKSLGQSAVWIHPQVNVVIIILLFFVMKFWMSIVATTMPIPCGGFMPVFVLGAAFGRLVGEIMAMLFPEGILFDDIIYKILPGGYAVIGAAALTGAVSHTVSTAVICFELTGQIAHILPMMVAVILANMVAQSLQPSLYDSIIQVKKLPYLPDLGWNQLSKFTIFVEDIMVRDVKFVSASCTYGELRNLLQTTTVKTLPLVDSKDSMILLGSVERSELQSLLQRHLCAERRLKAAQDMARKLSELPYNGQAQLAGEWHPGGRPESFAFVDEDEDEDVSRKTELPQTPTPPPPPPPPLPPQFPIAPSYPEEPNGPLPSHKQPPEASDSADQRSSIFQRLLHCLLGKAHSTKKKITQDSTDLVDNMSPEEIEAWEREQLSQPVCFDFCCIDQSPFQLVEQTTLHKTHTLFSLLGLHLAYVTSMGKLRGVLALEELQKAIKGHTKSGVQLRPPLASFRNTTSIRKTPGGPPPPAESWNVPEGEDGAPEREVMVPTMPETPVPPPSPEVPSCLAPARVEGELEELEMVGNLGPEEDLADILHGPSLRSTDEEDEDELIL
* marks the source's active call; other numbers are inactive results; i = inactive; ? = inconclusive; · = no result shown. An excerpt weighted towards active compounds, which were near 4.2% of everything screened.

SMILES	TMEM16A inh	CHOP UPR activ	Hep lipid drop	ANO1 activ	CHOP inh	XBP1 UPR activ	TMEM16A reconf	HEK293 Ca mobil	YFP-HEK293 quench	ClC-1 inh
CCn1c(SCC(=O)Nc2cccc(OC)c2)nc2c(c1=O)SCC2	i	0	·	i	·	1	·	·	·	·
COc1ccc(-n2c(C)cc(C(=O)COC(=O)Cn3cnc4ccccc43)c2C)cc1	100*	-2	-11	i	41	0	23%*	i	-1.2	-10
COc1ccccc1NC(=O)NNC(=O)CCc1ccccc1	i	2	-6	i	·	-5	·	·	·	·
Cc1cc2nc(-c3ccc(SCC(=O)Nc4ccc(S(=O)(=O)NC5CC5)cc4)nc3)[nH]c2cc1C	i	4	27	i	-16	-1	·	·	·	·
CC(C)n1c(-c2ccc(C(C)(C)C)cc2)n[nH]c1=S	100*	0	·	i	54	1	i	i	-1.1	-13
CN(CC(=O)O/N=C(\N)c1ccc([N+](=O)[O-])cc1)S(=O)(=O)c1ccc2ccccc2c1	i	-1	0	i	32	-1	·	·	·	·
COc1cccc(-c2cc3onc(-c4ccccc4)c3c(=O)n2C)c1	25*	1	·	i	·	-2	i	i	-0.91	-19
O=C(/C=C/c1cn(CC(O)CN2CCCCC2)c2ccccc12)c1ccccc1 (stereo not given)	·	·	-6	i	-15	·	·	·	·	·
COc1ccc(/C=C/C(=O)NCC2COc3ccccc3O2)cc1OC (stereo not given)	i	0	-1	i	9	2	·	·	·	·
COc1c(C(O)CC(C)C)ccc2c1C(=O)OCc1cc(C)cc(O)c1O2 (stereo not given)	25*	0	-50	i	24	-3	22%*	i	-0.97	-12
COc1ccc(S(=O)(=O)N2CCc3ccccc32)cc1C(=O)N1CCOCC1	i	-1	·	i	·	-1	·	·	·	·
COc1ccc(C)cc1N(C(=O)c1ccco1)C(C(=O)NC1CCCC1)c1cc(OC)c(OC)c(OC)c1 (stereo not given)	i	1	0	i	·	-7	·	·	·	·
c1ccc(Oc2cccc(OCCCCSc3ncccn3)c2)cc1	100*	-2	-8	i	62	0	i	i	-1.4	-4
CC(C(=O)N1CCN(c2ccccc2)CC1)N1C(=O)C2CC=CCC2C1=O (stereo not given)	25*	0	·	i	7	-1	i	i	-1	-15
Cc1cc(Cl)ccc1OCC(=O)Nc1ccccc1N1CCOCC1	100*	0	-20	i	34	2	22%*	i	-0.99	-15
CC(C(=O)NC1CCCc2ccccc21)N1CCN(Cc2ccc3c(c2)OCO3)CC1 (stereo not given)	25*	2	·	i	3	2	i	i	-0.95	-4
CSC1=N/C(=C\c2cccc(F)c2)C(=O)S1	i	-1	·	i	47	0	·	·	·	·
CCCC(=O)c1ccc(N2CCN(C(=O)c3ccccc3Br)CC2)c(F)c1	100*	8	15	i	74*	-4	20%*	i	-0.88	-4
COc1ccc(Cc2nc(C(=O)Nc3ccccc3)cs2)cc1	100*	0	11	i	21	-1	24%*	i	-1.1	-15
COc1cccc(NC(=O)C(c2ccccc2)N2CCN(CC(=O)N3CCOCC3)CC2)c1 (stereo not given)	·	3	·	i	·	-2	·	·	·	·
CCCC(=O)c1ccc(N2CCN(C(=O)c3ccccc3)CC2)c(F)c1	25*	3	2	i	29	-2	i	i	-1.2	-20
COc1cccc2c1OC[C@@H](CO)[C@H]2N(C)C(=O)Nc1ccc(Cl)cc1Cl	i	1	·	i	33	-2	i	i	-1.1	-11
N#CC(c1ccc(F)cc1)c1ccc(C(=O)c2ccc(F)cc2)cc1 (stereo not given)	100*	-1	4	i	62	-4	28%*	i	-0.88	-14
Cc1cc(NC(=O)CSc2nc(-c3ccco3)cc(C(F)(F)F)n2)no1	i	-1	?	i	·	23	·	·	·	·
CCOC(=O)c1ccc(NC(=S)N2CCN(C)CC2)cc1	25*	1	-1	i	·	-4	i	i	-0.84	0
SMILES	TMEM16A inh	CHOP UPR activ	Hep lipid drop	ANO1 activ	CHOP inh	XBP1 UPR activ	TMEM16A reconf	HEK293 Ca mobil	YFP-HEK293 quench	ClC-1 inh
CCCCNC(NCCCC)=C(S(=O)(=O)CC)S(=O)(=O)CC	25*	0	-2	i	30	-3	i	i	-1.1	-4
CC(C)(C)OC(=O)N1CCN(c2ccc(CNC(=O)c3ccc(Cl)cc3)cc2)CC1	100*	-1	·	i	35	0	22%*	i	-1.1	-12
CCOc1ccccc1OCCOc1ccccc1OC(C)C	i	0	18	i	70	-4	·	·	·	·
CCN(CC)S(=O)(=O)c1ccc2oc(SCC3CN=C(c4ccc(OC)cc4)S3)nc2c1 (stereo not given)	100*	2	·	i	19	-1	16%*	i	-0.93	-4
Nc1c(C(=O)CSc2n[nH]c(-c3ccccc3)n2)c(=O)[nH]c(=O)n1C1CC1	·	-1	·	i	·	-2	·	·	·	·
COc1ccc(NC(=O)COC(=O)C(NC(=O)c2ccc(C)cc2)C(C)C)cn1 (stereo not given)	·	0	·	i	·	0	·	·	·	·
Cc1ccc(Cn2ccc(-c3cnc(-c4ccccc4)s3)n2)cc1	100*	8	7	i	87*	-2	20%*	i	-1	-6
Cc1cc(C)c(NC(=O)CNC(=O)[C@@H]2CCCN2C(=O)c2cccs2)c(C)c1	·	-1	·	i	·	1	·	·	·	·
